Experimental data reported in ChEMBL document CHEMBL3390837, “Bridged tetrahydroisoquinolines as selective NADPH oxidase 2 (Nox2) inhibitors” (Medchemcomm, 2013).

Biological target: T1, NADPH oxidase 5 (Homo sapiens, UniProt Q96PH1)
T1 sequence (Q96PH1 whole entry): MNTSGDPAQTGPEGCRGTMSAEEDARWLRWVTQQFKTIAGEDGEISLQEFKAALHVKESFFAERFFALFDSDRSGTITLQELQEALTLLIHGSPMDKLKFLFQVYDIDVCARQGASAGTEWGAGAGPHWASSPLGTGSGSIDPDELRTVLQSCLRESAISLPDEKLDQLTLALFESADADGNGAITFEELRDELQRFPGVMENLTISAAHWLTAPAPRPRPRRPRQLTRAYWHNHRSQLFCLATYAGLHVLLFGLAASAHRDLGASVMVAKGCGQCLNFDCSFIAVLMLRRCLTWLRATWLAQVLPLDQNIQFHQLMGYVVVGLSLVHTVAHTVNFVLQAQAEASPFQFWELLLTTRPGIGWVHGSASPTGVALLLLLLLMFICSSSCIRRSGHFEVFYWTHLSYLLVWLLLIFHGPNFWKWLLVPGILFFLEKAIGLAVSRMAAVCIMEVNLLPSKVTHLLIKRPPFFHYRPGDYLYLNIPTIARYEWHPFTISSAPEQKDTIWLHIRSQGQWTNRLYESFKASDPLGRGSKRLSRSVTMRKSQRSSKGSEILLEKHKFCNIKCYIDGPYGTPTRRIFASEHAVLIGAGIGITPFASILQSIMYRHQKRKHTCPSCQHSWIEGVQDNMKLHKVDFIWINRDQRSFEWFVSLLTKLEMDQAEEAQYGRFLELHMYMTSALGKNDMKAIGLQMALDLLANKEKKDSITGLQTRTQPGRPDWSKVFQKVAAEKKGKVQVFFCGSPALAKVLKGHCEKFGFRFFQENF
Experiment: Inhibition of full length human NOX5 transfected in HEK cells assessed as inhibition of ionomycin-stimulated ROS generation by chemiluminescence assay
Assay type: cell-based, HEK293
In short: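 HEK-Nox5 cells at 5 × 10⁴ cells/well in OPTIMEM, 10 min at 37 °C in PBS with L-012, then stimulated with 1 µM PMA/0.1 µM ionomycin; luminescence over time; SOD 150 U/mL used to confirm superoxide specificity. IC50 by three-parameter fit, Hill slope 1, top/bottom fixed 100/0.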

C=C(C)C[C@@H]1N[C@H]2CC(C)(C)[C@@H]1c1c(Br)cccc12 (racemic)
IC50: 20 µM
